Source: PubChem BioAssay
Calls of active or inactive are those of the source.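 How the source made its calls, unless noted: active means current rise at least 3 SD above the untreated control mean in each of two repeat wells; inactive means the rest.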

target: Potassium voltage-gated channel subfamily KQT member 2 (Rattus norvegicus) (UniProt O88943); experiment: rat KCNQ2 channel potentiation, selectivity assay for KCNQ1 potentiator project, KCNQ2-CHO-K1 cells (AID 493009;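 active means mean duplicate potentiation above the buffer control mean plus 5 SD of buffer wells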;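 further: assay conditions were tuned for KCNQ1 rather than KCNQ2 modulators; signal is max minus min fluorescence divided by baseline after thallium stimulus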); conditions: FluxOR thallium flux fluorescence, at 10 µM; hits give high values, scaled: buffer 0, activator control 100
Sequence (O88943 whole entry, looked up): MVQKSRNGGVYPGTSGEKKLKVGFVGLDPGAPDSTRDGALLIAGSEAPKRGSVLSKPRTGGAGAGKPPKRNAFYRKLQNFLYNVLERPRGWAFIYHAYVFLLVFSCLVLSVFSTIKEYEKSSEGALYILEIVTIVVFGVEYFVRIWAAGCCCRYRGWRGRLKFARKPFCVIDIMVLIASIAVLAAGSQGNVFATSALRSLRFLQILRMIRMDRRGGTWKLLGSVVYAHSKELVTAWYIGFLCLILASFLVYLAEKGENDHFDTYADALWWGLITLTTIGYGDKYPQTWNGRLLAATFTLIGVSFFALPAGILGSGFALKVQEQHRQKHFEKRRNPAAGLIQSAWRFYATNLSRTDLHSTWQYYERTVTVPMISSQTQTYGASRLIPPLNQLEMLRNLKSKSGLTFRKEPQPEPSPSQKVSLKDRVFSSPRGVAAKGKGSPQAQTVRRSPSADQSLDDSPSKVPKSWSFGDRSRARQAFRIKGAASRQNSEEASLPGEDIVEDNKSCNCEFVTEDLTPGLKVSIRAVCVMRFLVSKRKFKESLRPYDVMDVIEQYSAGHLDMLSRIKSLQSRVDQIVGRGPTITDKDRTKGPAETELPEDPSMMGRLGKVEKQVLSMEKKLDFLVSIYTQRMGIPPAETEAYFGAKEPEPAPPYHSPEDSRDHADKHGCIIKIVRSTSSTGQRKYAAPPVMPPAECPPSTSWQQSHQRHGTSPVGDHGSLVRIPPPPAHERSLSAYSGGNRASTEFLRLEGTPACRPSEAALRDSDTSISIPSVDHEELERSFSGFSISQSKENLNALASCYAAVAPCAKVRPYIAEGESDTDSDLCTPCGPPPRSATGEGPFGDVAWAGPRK

outcome, inactive:
O=C(COC(=O)c1cc(NS(=O)(=O)c2cccs2)ccc1O)Nc1cc(Cl)ccc1Cl, O=C(CCn1c(=O)sc2ccccc21)NCc1ccco1, O=C(COc1ccc(C(=S)N2CCC(Cc3ccccc3)CC2)cc1)N1CCOCC1, CCN(CC(=O)Nc1ccc(OC)cc1)C(=O)CSCC(=O)Nc1ccc(C)cc1, Cc1nc(NC(=S)NC(=O)c2cccs2)ccc1Br, CCOC(=O)c1ccc(-c2ccc(C3Nc4ccccc4C(=O)N3O)o2)cc1 (stereo not drawn), Cc1cccc(NC(=O)CSc2ccc3nnc(-c4cccnc4)n3n2)c1, CSc1nc(Nc2ccc(Cl)cc2)c(C#N)c(=O)[nH]1, CC(=O)Nc1ccc(S(=O)(=O)N2CCC(C(=O)O)CC2)cc1

potentiation, active:
COc1ccc(OC)c(NC(=O)C(=O)NNC(=O)COc2ccc(Br)cc2C)c1 614%, CC1(C)Cc2c(sc3[nH]c(=S)n(Cc4ccccc4)c(=O)c23)CO1 198%, CC(C)(C)C1CCc2c(sc(NC(=O)C3CC=CCC3C(=O)O)c2C#N)C1 (stereo not drawn) 184%, CC1CCc2sc3nc(N4CCN(CCO)CC4)n4ncnc4c3c2C1 (stereo not drawn) 500%, CCC1(c2ccccc2)NC(=S)N(c2ccc(C)cc2)N1 (stereo not drawn) 522%, CCN(c1ccccc1)S(=O)(=O)c1ccc(NC(=O)c2nc(S(C)(=O)=O)ncc2Cl)cc1 156%, Cc1cc(Br)ccc1OCC(=O)NNC(=O)C(=O)Nc1ccccc1 478%, CCOc1ncccc1C(=O)OCc1ccc(C#N)cc1 392%, COc1ccccc1C(=O)NNC(=O)C(=O)NCc1ccccc1 218%, Cc1ccc(-c2cc(-c3n[nH]c(=S)o3)c3ccccc3n2)cc1 512%

target: Potassium voltage-gated channel subfamily KQT member 1 (Homo sapiens) (UniProt P51787); experiment: KCNQ1 channel current potentiators, confirmation, orthogonal assay for KCNQ1 potentiator project, IonWorks patch clamp, KCNQ1-CHO cells (AID 493184); conditions: automated patch clamp current, at 10 µM; hits give high values;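 on Current potentiation: percent change of the same well's current before compound addition so 0% = no change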
Sequence (P51787 whole entry, looked up): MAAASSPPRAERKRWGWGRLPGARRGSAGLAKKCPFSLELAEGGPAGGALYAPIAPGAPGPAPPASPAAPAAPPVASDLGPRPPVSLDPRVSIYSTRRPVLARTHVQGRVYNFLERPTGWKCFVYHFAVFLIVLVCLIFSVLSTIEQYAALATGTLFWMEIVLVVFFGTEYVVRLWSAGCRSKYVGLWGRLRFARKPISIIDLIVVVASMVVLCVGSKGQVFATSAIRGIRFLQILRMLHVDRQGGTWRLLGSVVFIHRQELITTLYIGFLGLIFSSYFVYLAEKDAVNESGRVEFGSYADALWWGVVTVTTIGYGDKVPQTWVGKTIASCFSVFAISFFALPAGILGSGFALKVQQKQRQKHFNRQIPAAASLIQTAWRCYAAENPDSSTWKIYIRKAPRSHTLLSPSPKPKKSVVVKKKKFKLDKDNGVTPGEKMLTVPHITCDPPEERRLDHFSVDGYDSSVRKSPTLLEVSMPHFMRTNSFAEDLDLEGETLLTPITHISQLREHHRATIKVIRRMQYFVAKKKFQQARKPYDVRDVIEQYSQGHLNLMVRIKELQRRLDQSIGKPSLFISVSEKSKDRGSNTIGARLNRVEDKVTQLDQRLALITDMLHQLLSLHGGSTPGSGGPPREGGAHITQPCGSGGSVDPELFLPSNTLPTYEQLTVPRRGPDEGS
In short: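 Test system: KCNQ1-expressing CHO cells. Medium: pH 7.4 external bath. Probe or stimulus: voltage step from -90 mV holding to +40 mV, 2,000 ms. Compound: 10 µM final, single point. Detection: automated perforated-patch electrophysiology. Read-out: percent current increase versus pre-compound level. Repeats: two replicates.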

outcome, inactive:
Cc1cc(C(=O)N/N=C/C=C/c2ccc3c(c2)OCO3)n[nH]1, Cc1ccc(/C=C/C(=O)c2ccccc(=O)c2O)c(C)c1, CCCCC(=O)N(c1ccc(OCC)cc1)C1C=CS(=O)(=O)C1 (stereo not drawn), CC(c1ccccc1C(O)(c1ccccc1)c1ccccc1)N(C)C (stereo not drawn), Cc1cccc(CC2CC(=O)N(c3ccc(C)cc3Br)C2=O)c1 (stereo not drawn), Cc1ccccc1NC(=S)NNC(=O)c1csc2c1CCC(C)C2 (stereo not drawn), CN(CCCNC(=O)CSc1cc(=O)n(C)c2ccc(Cl)cc12)Cc1ccccc1, CCCn1nnnc1SCC(=O)c1ccc2c(c1)OCCO2, CCc1nc2sc3c(=O)[nH]cnc3c2c2c1CSC(C)(C)C2, CCOC(=O)c1c(NC(=S)NC(=O)c2ccco2)sc2c1CCCC2, O=C(NN=C1CCCC1)c1n[nH]c2c1CCC2, O=C1c2ccccc2C2(c3cc(C(F)(F)F)cc(C(F)(F)F)c3)NCCN12 (stereo not drawn), Oc1c(Br)cc(Br)cc1C=NCc1ccccc1, COc1cccc(OC)c1OCCOCCN1CCN(C)CC1, C=CCCCN(Cc1ccccc1)S(=O)(=O)c1ccccc1Br, O=c1cc(-c2ccccc2)cc(-c2ccccc2)n1O, OC(CON=C1c2ccccc2-c2ccccc21)CN1CCNCC1 (stereo not drawn), CCN1c2ccccc2-c2nc3ccccc3n2C1c1cccnc1 (stereo not drawn), Fc1ccc(SCCc2ccncc2)cc1, CCCCCCCCCCCCN1[C@@H](CC(=O)O)c2cc(F)ccc2S1(=O)=O, O=C(COC(=O)c1cc(NS(=O)(=O)c2cccs2)ccc1O)Nc1cc(Cl)ccc1Cl, COc1ccc(OC)c(NC(=O)C(=O)NNC(=O)COc2ccc(Br)cc2C)c1, O=C(CCn1c(=O)sc2ccccc21)NCc1ccco1, CC1(C)Cc2c(sc3[nH]c(=S)n(Cc4ccccc4)c(=O)c23)CO1, CC(C)(C)C1CCc2c(sc(NC(=O)C3CC=CCC3C(=O)O)c2C#N)C1 (stereo not drawn), O=C(COc1ccc(C(=S)N2CCC(Cc3ccccc3)CC2)cc1)N1CCOCC1, CCN(CC(=O)Nc1ccc(OC)cc1)C(=O)CSCC(=O)Nc1ccc(C)cc1, CC1CCc2sc3nc(N4CCN(CCO)CC4)n4ncnc4c3c2C1 (stereo not drawn), CCC1(c2ccccc2)NC(=S)N(c2ccc(C)cc2)N1 (stereo not drawn), Cc1nc(NC(=S)NC(=O)c2cccs2)ccc1Br, CCN(c1ccccc1)S(=O)(=O)c1ccc(NC(=O)c2nc(S(C)(=O)=O)ncc2Cl)cc1, CCOC(=O)c1ccc(-c2ccc(C3Nc4ccccc4C(=O)N3O)o2)cc1 (stereo not drawn), Cc1cccc(NC(=O)CSc2ccc3nnc(-c4cccnc4)n3n2)c1, Cc1cc(Br)ccc1OCC(=O)NNC(=O)C(=O)Nc1ccccc1, CSc1nc(Nc2ccc(Cl)cc2)c(C#N)c(=O)[nH]1, CC(=O)Nc1ccc(S(=O)(=O)N2CCC(C(=O)O)CC2)cc1, CCOc1ncccc1C(=O)OCc1ccc(C#N)cc1, COc1ccccc1C(=O)NNC(=O)C(=O)NCc1ccccc1

Current potentiation, active:
Cc1ccc(-c2cc(-c3n[nH]c(=S)o3)c3ccccc3n2)cc1 18.8%
